High-throughput results from PubChem BioAssay.
GPR7 antagonist: antagonists of human GPR7 (neuropeptides B/W receptor 1); inhibition, % at 4.4 µM; GPR7-expressing cells, fluorescence antagonist assay; P48145; hit rate 1.1% among 290,000; in the data active means inhibition above about 16%, passing the limit was not always enough;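 further: cells stimulated with the agonist NPW; 0% = agonist with vehicle and 100% = vehicle without agonist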
Target sequence (P48145 whole entry, looked up): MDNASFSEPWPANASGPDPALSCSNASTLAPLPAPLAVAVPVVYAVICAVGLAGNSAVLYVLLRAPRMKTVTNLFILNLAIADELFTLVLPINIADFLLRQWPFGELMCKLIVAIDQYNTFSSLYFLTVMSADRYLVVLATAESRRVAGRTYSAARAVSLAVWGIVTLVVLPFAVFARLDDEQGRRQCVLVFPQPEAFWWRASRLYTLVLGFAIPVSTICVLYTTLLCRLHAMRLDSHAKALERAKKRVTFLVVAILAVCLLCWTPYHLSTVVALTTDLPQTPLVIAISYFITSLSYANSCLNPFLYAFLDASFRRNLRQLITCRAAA
OX1R antag-1: blocks the human orexin 1 receptor. hit rate 0.43% among 330,000. O43613. CHO/OX1R cells, Fluo-8 calcium fluorescence, orexin A. inhibition, % at 5 µM. AID 434989;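 active means inhibition above its plate's threshold, mean inhibition of all tested compounds on the plate plus 3 SD, cut at about 37% in these data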;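 further: 0% = orexin A challenge wells and 100% = SB-334867-A antagonist wells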
TRPN1 ag: agonists of zebrafish TRPN1 channel; HEK293 zebrafish TRPN1-YFP, Fluo-8 calcium fluorescence; 100% = response to 87 µM carbachol; activation, % at 3 µM; hit rate 0.18% among 220,000;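 active means activation above its plate's cutoff, the mean activation of test wells on that plate plus 3 SD, cut at about 19% in these data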;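 further: 0% = DMSO alone and 100% = 87 µM carbachol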
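Assay system: Zebrafish TRPN1-YFP in HEK293 cells | Incubation: Dye loading 1 h at 37 °C, then 30 min room temperature | Measured by: Kinetic Fluo-8 fluorescence, ex 470-495, em 515-575 nm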
TRPML3 ag: agonists of human TRPML3 channel. Q8TDD5. HEK293 TRPML3-YFP, Fluo-8 calcium fluorescence; 100% = the carbachol control signal. activation, % at 3 µM. hit rate 0.29% among 220,000. AID 1448;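 active means activation above its plate's cutoff, the mean activation of the plate's test wells plus 3 SD, cut at about 12% in these data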;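 further: 0% = DMSO only wells and 100% = carbachol wells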
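system = HEK293 cells stably carrying human TRPML3-YFP | doses = one concentration, 3 µM nominal, 0.3% DMSO | timing = dye loading 1 h 37 °C then 30 min ambient, 125 s read | detection = Fluo-8 calcium dye fluorescence, ex 470-495, em 515-575 nm | benchmarks = high control carbachol 87 µM, low control DMSO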
OX1R antag-2: OX1R (human) antagonism | O43613 | hit rate 1.8% among 330,000 | inhibition, % at 6.6 µM | OX1R-expressing cells, FRET antagonist read-out; in the data active means inhibition mostly above about 38%, no sharp cut-off; inactive means mostly below about 40%;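 further: 0% = agonist challenge alone and 100% = reference antagonist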
CHO parental Ca: signal in parental CHO cells, OX1R antagonist counter-screen; parental CHO-K1, ATP-induced calcium, Fluo-8 fluorescence; AID 463079; hit rate 0.63% among 330,000; inhibition, % at 5.6 µM;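 active means inhibition above that plate's mean sample inhibition plus 3 SD, cut at about 26% in these data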;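 further: 0% = ATP-challenged DMSO wells and 100% = DMSO wells without ATP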
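material = parental CHO cells | also added = ATP as calcium-mobilizing challenge | dosing = single point at 5.6 µM | detection = intracellular calcium via Fluo-8 no-wash fluorescent dye | read-out = % inhibition | benchmarks = low control ATP plus DMSO, high control DMSO only | repeats = one well per compound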
Numbers without * were called inactive; . = no result shown. Only some compounds are listed: those with a hit (about 3.2% of all), similar ones and a draw of the others.

SMILES	GPR7 antagonist	OX1R antag-1	TRPN1 ag	TRPML3 ag	OX1R antag-2	CHO parental Ca
COc1ccc(NS(=O)(=O)c2cccc(C(=O)NNC(=O)CNC(=O)c3ccc(C)cc3)c2)cc1	.	-5	.	.	10	-18
CC(=O)N(C1=C(N)C(=O)c2ccccc2C1=O)C(C)C	-6	-6	2	1	48*	-3
CCC(C)(C)c1ccc(OCC(=O)Nc2ccncc2)cc1	10	78*	.	.	18	76*
CCC(CC)NC(=O)CON=C1c2ccccc2-c2ccccc21	-11	-13	-3	1	51*	-21
CN(C)S(=O)(=O)c1ccc(Cl)c(C(=O)Nc2ccccc2[N+](=O)[O-])c1	-7	-27	-1	0	44	-13
Cc1cc(Nc2ccc3c(c2)OCCO3)n2ncnc2n1	17*	-27	1	1	11	-8
O=[N+]([O-])/C=C/c1cc2ccccc2[nH]1	6	3	0	4	0	-4
c1ccc(Cn2ncc3c(NCc4ccco4)ncnc32)cc1	4	-10	-1	0	6	-4
CCOC(=O)/C(=C\c1cccnc1)C(=O)c1cc(C(C)=O)c(Nc2ccccc2)s1	30*	24	0	1	11	31
COc1ccc(-c2cc(C(=O)OCC(=O)Nc3ccc4c(c3)OCO4)c3ccccc3n2)cc1	-6	-8	4	2	65*	-10
O=C(COc1ccccc1)N(Cc1ccco1)c1ccc(O)cc1	-7	-4	1	0	11	-6
CCS(=O)(=O)N1Cc2ccccc2CC1C(=O)N(C)CC(=O)Nc1cccc(F)c1 (centres undefined)	.	-36	.	.	16	-22
N#C/C(=C\c1c(F)cccc1Cl)c1nn(-c2ccccc2)c(-n2cccc2)c1C#N	-18	-14	1	1	36*	-19
CCOC(=O)CC(C)(C)/C(C)=N/Nc1ccc([N+](=O)[O-])cc1[N+](=O)[O-]	-8	-3	-1	0	54*	19
CC(=O)N1CCCc2cc(S(=O)(=O)N3CCCC(C(=O)N4CCN(c5cc(C)ccc5C)CC4)C3)ccc21 (centres undefined)	6	51*	.	.	40*	44*
CCOC(=O)c1oc2cc(O)c(CC)cc2c(=O)c1-c1cscn1	-11	-15	0	-1	10	-16
CCCn1cc(S(=O)(=O)c2ccc(F)cc2)c(=O)c2cc(OCC)ccc21	4	-22	.	.	22	-14
C/C(=N/OCC(=O)NCCCCCCNC(=O)CO/N=C(/C)c1cccs1)c1cccs1	10	-14	0	0	71*	-23
COc1ccc(C(=O)NCCCNC(=O)c2cccnc2)cc1Br	-12	-5	.	.	11	-6
CCc1ccc(CNC(=O)c2cc3c(C)nc4ccccc4c3o2)cc1	1	-7	3	1	79*	46*
CCN(c1ccccc1)S(=O)(=O)c1ccc(C(=O)N(CCCN(C)C)c2nc3cc4c(cc3s2)OCO4)cc1	19	-5	.	.	5	-17
NS(=O)(=O)c1ccc(CCNC(=O)Cc2ccc(S(=O)(=O)N3CCOCC3)s2)cc1	.	-21	.	.	10	2
COCCNC(=O)C(=O)N/N=C(\C)CC(=O)Nc1cccnc1	5	-3	1	2	8	10
CC1=CC(C)(C)Nc2ccc(OC(=O)c3cccnc3)cc21	-4	-6	-1	0	16	-12
Cc1ccc(NC(=O)c2ccccc2SCC(=O)N2CCCC2)cc1S(=O)(=O)N(C)C	-4	-24	.	.	21	-21
SMILES	GPR7 antagonist	OX1R antag-1	TRPN1 ag	TRPML3 ag	OX1R antag-2	CHO parental Ca
COCCN1CCn2c(nc3cc([N+](=O)[O-])ccc32)C1	-6	-2	1	1	40*	-13
COc1ccc(OCC(=O)OC2CCCN(C)C2)cc1 (centres undefined)	-6	-5	2	0	8	-19
Cc1cc(C)c2cc(C#N)c(N3CCCN(C(=O)c4cnccn4)CC3)nc2c1	-5	-13	.	.	51*	-11
COC(=O)c1ccc2c(c1O)C(=O)c1ccccc1C2=O	-1	-18	-1	2	59	-22
CCC(C)[C@H](NC(=O)c1cc2cc(Cl)ccc2n1C)C(=O)N1CCC[C@H]1C(=O)O (some centres undefined)	-4	-28	.	.	3	-16
CCc1cc(=O)[nH]c(SCc2ccc(C)cc2)n1	-4	6	-2	0	9	-5
Cc1nn(-c2ccc(F)cc2)c2nc(N)c(C#N)c(-c3ccc(O)c(O)c3)c12	-8	.	.	.	.	.
Cc1c(C(=O)NCc2ccc3c(c2)OCO3)oc2ccccc12	-9	-3	-1	-1	45*	-9
CN1C(=O)/C(=C/c2ccc(OCc3ccc(F)cc3)cc2)NC1=S	15	-17	.	.	7	9
Cc1ccc(C2=Nc3ccccc3N(C(=O)c3ccccc3)C(C)C2)cc1 (centres undefined)	-20	-52	-1	0	7	-29
Cc1ccc(-c2c(C(=O)O)c3ccccc3[nH]c2=O)cc1	3	0	.	.	-7	-2
O=C(Nc1ccc(C2=NCCN2)cc1)c1ccc(C(=O)Nc2ccc(C3=NCCN3)cc2)c([N+](=O)[O-])c1	-7	-12	0	1	38*	-17
O=C(CN1C(=O)COc2ccc(S(=O)(=O)N3CCCC3)cc21)NC1CC1	4	-9	0	0	7	-9
C=CCn1c(C)csc1=Nc1ccccc1C	-11	-11	-2	-1	0	-9
CCOC(=O)c1c(-c2ccc(OC)cc2)csc1NC(=O)CNCc1ccco1	-10	-8	-1	-1	46*	-20
COc1ccc(-c2cc(C(=O)OC(C)C(=O)Nc3c(C)n(C)n(-c4ccccc4)c3=O)c3ccccc3n2)cc1 (centres undefined)	0	-1	0	0	62*	-21
O=C1C(=O)N(Cc2ccccc2)C(=O)N1CCN1C(=O)c2ccccc2C1=O	19*	-30	0	-1	19	-21
COc1ccc(C(=O)Nc2cccc3c2CCCC3)cc1	4	-21	.	.	17	6
CC(=O)N1CCN(c2ccc([N+](=O)[O-])c(NCc3cccnc3)c2)CC1	-13	-12	-1	0	42*	-12
COc1ccc(S(=O)(=O)N(C)C[C@H]2Oc3ccc(NC(=O)Cc4cn(C)c5ccccc45)cc3C(=O)N([C@@H](C)CO)C[C@@H]2C)cc1	.	-13	.	.	4	-17
COc1ccc(C(=O)NCC(c2ccco2)N(C)C)cc1S(=O)(=O)NCc1ccc(Cl)cc1 (centres undefined)	.	-14	.	.	6	-8
O=C(c1ccc(Cl)c(S(=O)(=O)N2CCCCC2)c1)N1CCN(Cc2ccccc2)CC1	-3	-38	.	.	11	-18
